According to ChEMBL document CHEMBL4689842, “EUbOPEN Chemogenomics Library wave 1” (2021):

Test system: HEK-293T
Experiment: Multiplex assay against HEK293T;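 as to Population Tubulin-Different-Phenotype (%): share of the cells with healthy nuclei that show this phenotype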
Assay type: toxicity, cell-based
Conditions: human
Method in brief: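 Cells stained live at seeding with Hoechst33342, BioTracker Green Microtubule Cytoskeleton Dye, MitoTracker Red and Annexin V Alexa Fluor 680 were imaged on a CQ1 microscope at 37°C and 5% CO2 after compound addition. Their classification by CellPathfinder machine-learning gating ran from Hoechst high-intensity objects versus normal cells, to healthy, pyknosed or fragmented nuclei among normal cells, to mitotic or apoptotic among pyknosed cells. Tubulin, mitochondrial-mass and membrane-permeability phenotypes are per cents of healthy-nucleus cells.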

[1] = 12 h, 1 µM, compound concentration 1 uM, replicate 1
[2] = 12 h, 1 µM, compound concentration 1 uM, replicate 2
[3] = 12 h, 10 µM, compound concentration 10 uM, replicate 1
[4] = 12 h, 10 µM, compound concentration 10 uM, replicate 2
[5] = 24 h, 1 µM, compound concentration 1 uM, replicate 1
[6] = 24 h, 1 µM, compound concentration 1 uM, replicate 2
[7] = 24 h, 10 µM, compound concentration 10 uM, replicate 1
[8] = 24 h, 10 µM, compound concentration 10 uM, replicate 2

## N#Cc1cnc(Nc2cc(NC[C@H]3CNCCO3)c(C(F)(F)F)cn2)cn1 [SRA-737]
[1]
  Population Apoptotic (%): 16%
  Population Fragmented Nuclei (%): 13%
  Population Healthy Nuclei (%): 66%
  Population Hoechst High Intensity Objects (%): 13%
  Population Membrane Permeable-Phenotype (%): 3%
  Population Mitochondria Different-Phenotype (%): 3%
  Population Mitotic Cells (%): 83%
  Population Normal (%): 86%
  Population Pyknosed Nuclei (%): 19%
  Population Tubulin-Different-Phenotype (%): 3%
  Total Cell Count: 617
[2]
  Population Apoptotic (%): 12%
  Population Fragmented Nuclei (%): 11%
  Population Healthy Nuclei (%): 84%
  Population Hoechst High Intensity Objects (%): 2%
  Population Membrane Permeable-Phenotype (%): 2%
  Population Mitochondria Different-Phenotype (%): 7%
  Population Mitotic Cells (%): 87%
  Population Normal (%): 97%
  Population Pyknosed Nuclei (%): 3%
  Population Tubulin-Different-Phenotype (%): 5%
  Total Cell Count: 2034
[3]
  Population Apoptotic (%): 20%
  Population Fragmented Nuclei (%): 10%
  Population Healthy Nuclei (%): 69%
  Population Hoechst High Intensity Objects (%): 14%
  Population Mitochondria Different-Phenotype (%): 6%
  Population Mitotic Cells (%): 79%
  Population Normal (%): 85%
  Population Pyknosed Nuclei (%): 20%
  Population Tubulin-Different-Phenotype (%): 5%
  Total Cell Count: 721
[4]
  Population Apoptotic (%): 13%
  Population Fragmented Nuclei (%): 6%
  Population Healthy Nuclei (%): 85%
  Population Hoechst High Intensity Objects (%): 3%
  Population Membrane Permeable-Phenotype (%): 2%
  Population Mitochondria Different-Phenotype (%): 16%
  Population Mitotic Cells (%): 86%
  Population Normal (%): 96%
  Population Pyknosed Nuclei (%): 8%
  Population Tubulin-Different-Phenotype (%): 16%
  Total Cell Count: 1376
[5]
  Population Apoptotic (%): 9%
  Population Fragmented Nuclei (%): 10%
  Population Healthy Nuclei (%): 77%
  Population Hoechst High Intensity Objects (%): 7%
  Population Membrane Permeable-Phenotype (%): 5%
  Population Mitochondria Different-Phenotype (%): 2%
  Population Mitotic Cells (%): 90%
  Population Normal (%): 92%
  Population Pyknosed Nuclei (%): 11%
  Population Tubulin-Different-Phenotype (%): 4%
  Total Cell Count: 740
[6]
  Population Apoptotic (%): 5%
  Population Fragmented Nuclei (%): 34%
  Population Healthy Nuclei (%): 63%
  Population Hoechst High Intensity Objects (%): 4%
  Population Membrane Permeable-Phenotype (%): 8%
  Population Mitochondria Different-Phenotype (%): 1%
  Population Mitotic Cells (%): 94%
  Population Normal (%): 95%
  Population Pyknosed Nuclei (%): 2%
  Population Tubulin-Different-Phenotype (%): 10%
  Total Cell Count: 3420
[7]
  Population Apoptotic (%): 25%
  Population Fragmented Nuclei (%): 10%
  Population Healthy Nuclei (%): 70%
  Population Hoechst High Intensity Objects (%): 10%
  Population Membrane Permeable-Phenotype (%): 4%
  Population Mitochondria Different-Phenotype (%): 6%
  Population Mitotic Cells (%): 75%
  Population Normal (%): 89%
  Population Pyknosed Nuclei (%): 18%
  Population Tubulin-Different-Phenotype (%): 15%
  Total Cell Count: 729
[8]
  Population Apoptotic (%): 21%
  Population Fragmented Nuclei (%): 12%
  Population Healthy Nuclei (%): 64%
  Population Hoechst High Intensity Objects (%): 8%
  Population Membrane Permeable-Phenotype (%): 7%
  Population Mitochondria Different-Phenotype (%): 17%
  Population Mitotic Cells (%): 78%
  Population Normal (%): 91%
  Population Pyknosed Nuclei (%): 22%
  Population Tubulin-Different-Phenotype (%): 44%
  Total Cell Count: 1254
